Data: ChEMBL document CHEMBL4152223 (Eur J Med Chem, 2018)
Values after ≈ are worked out from the molar mass of the structure shown.

Assays:
[1] = tested on: Mycobacterium tuberculosis; assay: Antimycobacterial activity against INH/RIF/rifabutine/STM/EMB/OFX/gentamicin/amikacin resistant Mycobacterium tuberculosis Praha 131 after 14 days; assay type: functional; settings: Praha 131, 336 h
Summary of the method: (§1)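 MIC against four MDR-TB strains and one XDR-TB strain, each inoculated at 10^-3 dilution, using the same broth method as for drug-susceptible M. tuberculosis. Concentrations tested were 1000 down to 1 µM in twofold-type steps (1000, 500, 250, 125, 62.5, 32, 16, 8, 4, 2, 1 µM). MIC is the lowest concentration with complete growth inhibition.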

[2] = tested on: Mycobacterium tuberculosis; assay: Antimycobacterial activity against INH/RIF/rifabutine/STM/EMB resistant Mycobacterium tuberculosis 234/2005 after 21 days; assay type: functional; settings: 234/2005, 504 h; summary of the method: as §1
[3] = Selectivity ratio of MIC for INH/RIF/rifabutine/STM/EMB/clofazimine resistant Mycobacterium tuberculosis Praha 1 to MIC for Mycobacterium tuberculosis H37Rv; assay type: functional
[4] = tested on: Mycobacterium tuberculosis; assay: Antimycobacterial activity against INH/RIF/rifabutine/STM/EMB/clofazimine resistant Mycobacterium tuberculosis Praha 1 after 14 days; assay type: functional; settings: Praha 1, 336 h; summary of the method: as §1
[5] = Selectivity ratio of MIC for INH/RIF/rifabutine/STM/EMB/OFX/gentamicin/amikacin resistant Mycobacterium tuberculosis Praha 131 to MIC for Mycobacterium tuberculosis H37Rv; assay type: functional
[6] = Selectivity index, ratio of IC50 for human HepG2 cells to MIC for INH/RIF/rifabutine/STM/EMB/clofazimine resistant Mycobacterium tuberculosis Praha 1; assay type: toxicity; settings: read-out: Selectivity Index
Summary of the method: (§2)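 SI is calculated as HepG2 IC50 divided by MIC. HepG2 cells (passage 2-4) were grown in EMEM with 10% FBS, L-glutamine and non-essential amino acids. Compounds in DMSO were tested in triplicate at eight concentrations, and viability was read by MTS tetrazolium reduction. 10% DMSO served as the 0% viability control.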

[7] = tested on: Mycobacterium tuberculosis; assay: Antimycobacterial activity against INH/RIF/rifabutine/STM/EMB/clofazimine resistant Mycobacterium tuberculosis Praha 1 after 21 days; assay type: functional; settings: Praha 1, 504 h; summary of the method: as §1
[8] = Selectivity index, ratio of IC50 for human HepG2 cells to MIC for INH/RIF/rifabutine/STM/EMB/OFX/gentamicin/amikacin resistant Mycobacterium tuberculosis Praha 131; assay type: toxicity; settings: read-out: Selectivity Index; summary of the method: as §2
[9] = tested on: Mycobacterium tuberculosis; assay: Antimycobacterial activity against INH/RIF/rifabutine/STM resistant Mycobacterium tuberculosis 9449/2006 after 21 days; assay type: functional; settings: 9449/2006, 504 h; summary of the method: as §1
[10] = tested on: Mycobacterium tuberculosis; assay: Antimycobacterial activity against INH/RIF/rifabutine/STM/EMB/OFX/clofazimine resistant Mycobacterium tuberculosis Praha 4 after 14 days; assay type: functional; settings: Praha 4, 336 h; summary of the method: as §1
[11] = Selectivity ratio of MIC for INH/RIF/rifabutine/STM resistant Mycobacterium tuberculosis 9449/2006 to MIC for Mycobacterium tuberculosis H37Rv; assay type: functional
[12] = Selectivity index, ratio of IC50 for human HepG2 cells to MIC for INH/RIF/rifabutine/STM/EMB resistant Mycobacterium tuberculosis 234/2005; assay type: toxicity; settings: read-out: Selectivity Index; summary of the method: as §2
[13] = tested on: Mycobacterium tuberculosis; assay: Antimycobacterial activity against INH/RIF/rifabutine/STM resistant Mycobacterium tuberculosis 9449/2006 after 14 days; assay type: functional; settings: 9449/2006, 336 h; summary of the method: as §1
[14] = Selectivity ratio of MIC for INH/RIF/rifabutine/STM/EMB resistant Mycobacterium tuberculosis 234/2005 to MIC for Mycobacterium tuberculosis H37Rv; assay type: functional
[15] = Selectivity index, ratio of IC50 for human HepG2 cells to MIC for INH/RIF/rifabutine/STM/EMB/OFX/clofazimine resistant Mycobacterium tuberculosis Praha 4; assay type: toxicity; settings: read-out: Selectivity Index; summary of the method: as §2
[16] = Selectivity ratio of MIC for INH/RIF/rifabutine/STM/EMB/OFX/clofazimine resistant Mycobacterium tuberculosis Praha 4 to MIC for Mycobacterium tuberculosis H37Rv; assay type: functional
[17] = Selectivity index, ratio of IC50 for human HepG2 cells to MIC for INH/RIF/rifabutine/STM resistant Mycobacterium tuberculosis 9449/2006; assay type: toxicity; settings: read-out: Selectivity Index; summary of the method: as §2
[18] = tested on: Mycobacterium tuberculosis; assay: Antimycobacterial activity against INH/RIF/rifabutine/STM/EMB/OFX/clofazimine resistant Mycobacterium tuberculosis Praha 4 after 21 days; assay type: functional; settings: Praha 4, 504 h; summary of the method: as §1
[19] = tested on: Mycobacterium tuberculosis; assay: Antimycobacterial activity against INH/RIF/rifabutine/STM/EMB/OFX/gentamicin/amikacin resistant Mycobacterium tuberculosis Praha 131 after 21 days; assay type: functional; settings: Praha 131, 504 h; summary of the method: as §1
[20] = tested on: Mycobacterium tuberculosis; assay: Antimycobacterial activity against INH/RIF/rifabutine/STM/EMB resistant Mycobacterium tuberculosis 234/2005 after 14 days; assay type: functional; settings: 234/2005, 336 h; summary of the method: as §1

Row | Structure (SMILES) | MIC [1] [µM] | MIC [2] [µM] | Ratio [3] | MIC [4] [µM] | Ratio [5] | selectivity ratio [6] | MIC [7] [µM] | selectivity ratio [8] | MIC [9] [µM] | MIC [10] [µM] | Ratio [11] | selectivity ratio [12] | MIC [13] [µM] | Ratio [14] | selectivity ratio [15] | Ratio [16] | selectivity ratio [17] | MIC [18] [µM] | MIC [19] [µM] | MIC [20] [µM]
1 | CNC(=O)NNC(=O)c1ccncc1 | 32 (≈ 6.21 µg/mL) | 62.5 (≈ 12.1 µg/mL) | < 125 | 62.5 (≈ 12.1 µg/mL) | < 125 | > 80 | 62.5 (≈ 12.1 µg/mL) | > 80 | 62.5 (≈ 12.1 µg/mL) | 62.5 (≈ 12.1 µg/mL) | < 125 | > 80 | 62.5 (≈ 12.1 µg/mL) | < 125 | > 80 | < 125 | > 80 | 62.5 (≈ 12.1 µg/mL) | 62.5 (≈ 12.1 µg/mL) | 62.5 (≈ 12.1 µg/mL)
2 | CCCCCCCCCCCCNc1nnc(-c2ccncc2)o1 | 4 (≈ 1.32 µg/mL) | 8 (≈ 2.64 µg/mL) | – | 4 (≈ 1.32 µg/mL) | – | > 6.25 | 8 (≈ 2.64 µg/mL) | > 12.5 | 4 (≈ 1.32 µg/mL) | 4 (≈ 1.32 µg/mL) | – | > 6.25 | 4 (≈ 1.32 µg/mL) | – | > 6.25 | – | > 6.25 | 8 (≈ 2.64 µg/mL) | 8 (≈ 2.64 µg/mL) | 4 (≈ 1.32 µg/mL)
3 | CCCNC(=O)NNC(=O)c1ccncc1 | 16 (≈ 3.56 µg/mL) | 16 (≈ 3.56 µg/mL) | < 125 | 16 (≈ 3.56 µg/mL) | < 125 | > 312 | 16 (≈ 3.56 µg/mL) | > 312 | 16 (≈ 3.56 µg/mL) | 16 (≈ 3.56 µg/mL) | < 125 | > 312 | 16 (≈ 3.56 µg/mL) | < 125 | > 312 | < 125 | > 312 | 16 (≈ 3.56 µg/mL) | 16 (≈ 3.56 µg/mL) | 16 (≈ 3.56 µg/mL)
4 | CCNC(=O)NNC(=O)c1ccncc1 | 125 (≈ 26 µg/mL) | 125 (≈ 26 µg/mL) | – | 125 (≈ 26 µg/mL) | – | > 32 | 125 (≈ 26 µg/mL) | > 32 | 125 (≈ 26 µg/mL) | 125 (≈ 26 µg/mL) | – | > 32 | 125 (≈ 26 µg/mL) | – | > 32 | – | > 32 | 125 (≈ 26 µg/mL) | 125 (≈ 26 µg/mL) | 125 (≈ 26 µg/mL)
